In ChEMBL document CHEMBL1152452, “Modifications incorporated in CpG motifs of oligodeoxynucleotides lead to antagonist activity of toll-like receptors 7 and 9” (2009):
The source made the active and inactive calls. The calls are words filed in the database; no cut-off is given here.

What was measured:
[1] = biological target: T1, Toll-like receptor 9 (Mus musculus) (UniProt Q9EQU3); test: Activation of mouse TLR9 expressed in HEK293 cells assessed as NF-kappaB level at 1 ug/mL after 18 hrs by reporter gene assay; type: cell-based
T1 sequence (whole entry): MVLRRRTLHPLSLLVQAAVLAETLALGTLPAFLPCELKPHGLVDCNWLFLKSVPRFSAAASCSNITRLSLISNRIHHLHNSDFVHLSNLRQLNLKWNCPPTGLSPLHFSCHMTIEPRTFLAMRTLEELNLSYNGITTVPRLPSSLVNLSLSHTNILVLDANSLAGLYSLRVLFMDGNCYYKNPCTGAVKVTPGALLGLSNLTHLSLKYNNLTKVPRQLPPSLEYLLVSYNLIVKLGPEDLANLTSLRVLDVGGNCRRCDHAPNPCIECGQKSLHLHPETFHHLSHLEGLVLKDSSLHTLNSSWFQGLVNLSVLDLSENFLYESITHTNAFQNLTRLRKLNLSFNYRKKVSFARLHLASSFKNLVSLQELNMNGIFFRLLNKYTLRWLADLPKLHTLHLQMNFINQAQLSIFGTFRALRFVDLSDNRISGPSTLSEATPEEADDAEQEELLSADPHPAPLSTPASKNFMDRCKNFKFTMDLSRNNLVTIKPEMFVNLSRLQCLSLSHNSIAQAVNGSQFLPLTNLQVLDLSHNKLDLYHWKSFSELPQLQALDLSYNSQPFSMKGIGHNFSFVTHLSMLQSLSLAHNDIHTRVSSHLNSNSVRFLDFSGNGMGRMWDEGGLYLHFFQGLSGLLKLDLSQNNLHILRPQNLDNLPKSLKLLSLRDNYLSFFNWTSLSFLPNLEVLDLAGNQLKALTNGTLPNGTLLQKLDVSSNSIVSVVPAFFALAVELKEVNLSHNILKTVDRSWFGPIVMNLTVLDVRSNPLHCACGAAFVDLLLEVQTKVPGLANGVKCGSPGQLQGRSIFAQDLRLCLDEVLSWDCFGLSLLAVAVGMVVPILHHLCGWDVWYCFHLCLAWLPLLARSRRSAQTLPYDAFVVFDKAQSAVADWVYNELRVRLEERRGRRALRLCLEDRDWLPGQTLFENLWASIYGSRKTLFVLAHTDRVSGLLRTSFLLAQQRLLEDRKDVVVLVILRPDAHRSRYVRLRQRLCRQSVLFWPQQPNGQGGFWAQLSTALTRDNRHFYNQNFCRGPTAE
Procedure, shortened: (§1)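 HEK293 cells stably expressing mouse TLR9 were transiently transfected with a SEAP reporter for 6 h, then stimulated with ODN at 0.1, 0.3 or 1 μg/mL for 18 h. Reporter expression is given as fold change in NF-κB activity over medium. Representative of two independent experiments.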

J774 [2] = test: Activation of NF-kappaB in mouse J774 cells at 2.5 ug/ml after 1 hr by EMSA; type: cell-based
Procedure, shortened: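 Murine J774 macrophages in DMEM with 10% FBS and antibiotics, plated at 5×10^6 cells/well. ODNs were given alone or together for 1 h. For inhibition, the agonist ODN at 0.5 μg/mL was co-incubated with the modified ODN at 2.5 μg/mL. Nuclear extracts were resolved by EMSA on native polyacrylamide gels and read by autoradiography.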

Mus musculus [3] = test: Immunostimulatory activity in C57BL/6 mouse assessed as induction of TNFalpha level in serum at 2 mg/kg, sc after 2 hrs by Luminex multiplex assay; type: functional, organism-based; set-up: dose 2 mg/kg
Procedure, shortened: (§2)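 Female C57BL/6 mice, 5–6 weeks old, n = 3, received a single 2 mg/kg subcutaneous ODN injection in the right flank. Blood was taken by retro-orbital bleeding 2 h later. Naive mice served as baseline. Representative of three experiments.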

J774 [4] = test: Inhibition of 5'-CTATCTGACGTTCTCTGT-3'-activated NF-kappaB activity in mouse J774 cells at 2.5 ug/ml after 1 hr by EMSA; type: cell-based
Procedure, shortened: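 J774 murine macrophages were grown in DMEM with 10% FBS and antibiotics, plated at 5 × 10^6 cells/well, and co-incubated for 1 h with the agonist ODN (0.5 µg/mL) and test ODN (2.5 µg/mL). Nuclear extracts were prepared and NF-κB binding was analysed by EMSA on native polyacrylamide gels with autoradiography.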

[5] = biological target: T1, Toll-like receptor 9 (Mus musculus); test: Activation of mouse TLR9 expressed in HEK293 cells assessed as NF-kappaB level at 0.1 ug/mL after 18 hrs by reporter gene assay; type: cell-based; procedure, shortened: as §1
Splenocyte = test: Immunostimulatory activity in C57BL/6 mouse splenocytes assessed as induction of IL12 secretion at 2 to 10 ug/ml after 24 hrs by sandwich ELISA; type: functional, cell-based
Procedure, shortened: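 C57BL/6 splenocytes (mice 5–8 weeks) at 5 × 10^6 cells/mL in RPMI complete medium. ODNs dissolved in PBS were added and the cells incubated at 37 °C for 24 h. Supernatant IL-12 or IL-6 was measured by sandwich ELISA. Runs were done two or three times, in duplicate per concentration.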

Mus musculus [6] = test: Immunostimulatory activity in C57BL/6 mouse assessed as induction of IL12 level in serum at 2 mg/kg, sc after 2 hrs by sandwich ELISA; type: functional, organism-based; set-up: dose 2 mg/kg; procedure, shortened: as §2
Mus musculus [7] = test: Immunostimulatory activity in C57BL/6 mouse assessed as inhibition of 5'-CTATCTGACGTTCTCTGT-3'-induced TNFalpha production in serum at 2 mg/kg, sc administered 24 hrs prior to 5'-CTATCTGACGTTCTCTGT-3' challenge measured after 2 hrs by Luminex multiplex assay; type: functional, organism-based; set-up: dose 2 mg/kg
Procedure, shortened: (§3)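 C57BL/6 mice received 2 mg/kg ODN sc in one flank. After 24 h, the TLR9 agonist ODN was given at 0.5 mg/kg sc in the opposite flank. Blood was drawn 2 h later and serum cytokines/chemokines were quantified by Luminex multiplex assay. Percent inhibition was taken against the agonist alone. Representative of three experiments.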

Mus musculus [8] = test: Immunostimulatory activity in C57BL/6 mouse assessed as induction of MCP1 level in serum at 2 mg/kg, sc after 2 hrs by Luminex multiplex assay; type: functional, organism-based; set-up: dose 2 mg/kg; procedure, shortened: as §2
Mus musculus [9] = test: Immunostimulatory activity in C57BL/6 mouse assessed as inhibition of 5'-CTATCTGACGTTCTCTGT-3'-induced IL10 production in serum at 2 mg/kg, sc administered 24 hrs prior to 5'-CTATCTGACGTTCTCTGT-3' challenge measured after 2 hrs by Luminex multiplex assay; type: functional, organism-based; set-up: dose 2 mg/kg; procedure, shortened: as §3
Mus musculus [10] = test: Immunostimulatory activity in C57BL/6 mouse assessed as inhibition of 5'-CTATCTGACGTTCTCTGT-3'-induced IL12 production in serum at 2 mg/kg, sc administered 24 hrs prior to 5'-CTATCTGACGTTCTCTGT-3' challenge measured after 2 hrs by sandwich ELISA; type: functional; conditions: C57BL/6, sc, route subcutaneous
Procedure, shortened: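 C57BL/6 mice were pretreated sc in the right flank with 2, 5 or 10 mg/kg ODN. After 24 h, the TLR9 agonist ODN was given at 0.5 mg/kg sc in the left flank. Serum IL-12 was measured by ELISA 2 h later. Representative of two experiments.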

| SMILES | Activity [1] | Activity (J774 [2]) | Activity (Mus musculus [3]) | Activity (J774 [4]) | Activity [5] | Activity (Splenocyte) | Activity (Mus musculus [6]) | Activity (Mus musculus [7]) | Activity (Mus musculus [8]) | Activity (Mus musculus [9]) | inhibition in vivo at 2 mg/kg (Mus musculus [10]) [%] |
| --- | --- | --- | --- | --- | --- | --- | --- | --- | --- | --- | --- |
| CO[C@@H]1[C@H](OP(=O)(S)OC[C@H]2O[C@@H](n3cnc4c(=O)[nH]c(N)nc43)C[C@@H]2OP(=O)(S)OC[C@H]2O[C@@H](n3cc(C)c(=O)[nH]c3=O)C[C@@H]2OP(=O)(S)OC[C@H]2O[C@@H](n3cc(C)c(=O)[nH]c3=O)C[C@@H]2OP(=O)(S)OC[C@H]2O[C@@H](n3ccc(N)nc3=O)C[C@@H]2OP(=O)(S)OC[C@H]2O[C@@H](n3cc(C)c(=O)[nH]c3=O)C[C@@H]2OP(=O)(S)OC[C@H]2O[C@@H](n3ccc(N)nc3=O)C[C@@H]2OP(=O)(S)OC[C@H]2O[C@@H](n3cc(C)c(=O)[nH]c3=O)C[C@@H]2OP(=O)(S)OC[C@H]2O[C@@H](n3cnc4c(=O)[nH]c(N)nc43)C[C@@H]2OP(=O)(S)OC[C@H]2O[C@@H](n3cc(C)c(=O)[nH]c3=O)C[C@@H]2O)[C@@H](COP(=O)(S)O[C@H]2C[C@H](n3cnc4c(N)ncnc43)O[C@@H]2COP(=O)(S)O[C@H]2C[C@H](n3cnc4c(=O)[nH]c(N)nc43)O[C@@H]2COP(=O)(S)O[C@H]2C[C@H](n3cc(C)c(=O)[nH]c3=O)O[C@@H]2COP(=O)(S)O[C@H]2C[C@H](n3ccc(N)nc3=O)O[C@@H]2COP(=O)(S)O[C@H]2C[C@H](n3cc(C)c(=O)[nH]c3=O)O[C@@H]2COP(=O)(S)O[C@H]2C[C@H](n3cnc4c(N)ncnc43)O[C@@H]2COP(=O)(S)O[C@H]2C[C@H](n3cc(C)c(=O)[nH]c3=O)O[C@@H]2COP(=O)(S)O[C@H]2C[C@H](n3ccc(N)nc3=O)O[C@@H]2CO)O[C@H]1n1ccc(N)nc1=O (stereo partly drawn) | inactive | inactive | inactive | Active | inactive | Active | inactive | Active | inactive | Active | 50 |
| CO[C@@H]1[C@H](OP(=O)(S)OC[C@H]2O[C@@H](n3cc(C)c(=O)[nH]c3=O)C[C@@H]2OP(=O)(S)OC[C@H]2O[C@@H](n3cc(C)c(=O)[nH]c3=O)C[C@@H]2OP(=O)(S)OC[C@H]2O[C@@H](n3ccc(N)nc3=O)C[C@@H]2OP(=O)(S)OC[C@H]2O[C@@H](n3cc(C)c(=O)[nH]c3=O)C[C@@H]2OP(=O)(S)OC[C@H]2O[C@@H](n3ccc(N)nc3=O)C[C@@H]2OP(=O)(S)OC[C@H]2O[C@@H](n3cc(C)c(=O)[nH]c3=O)C[C@@H]2OP(=O)(S)OC[C@H]2O[C@@H](n3cnc4c(=O)[nH]c(N)nc43)C[C@@H]2OP(=O)(S)OC[C@H]2O[C@@H](n3cc(C)c(=O)[nH]c3=O)C[C@@H]2O)[C@@H](COP(=O)(S)O[C@H]2C[C@H](n3ccc(N)nc3=O)O[C@@H]2COP(=O)(S)O[C@H]2C[C@H](n3cnc4c(N)ncnc43)O[C@@H]2COP(=O)(S)O[C@H]2C[C@H](n3cnc4c(=O)[nH]c(N)nc43)O[C@@H]2COP(=O)(S)O[C@H]2C[C@H](n3cc(C)c(=O)[nH]c3=O)O[C@@H]2COP(=O)(S)O[C@H]2C[C@H](n3ccc(N)nc3=O)O[C@@H]2COP(=O)(S)O[C@H]2C[C@H](n3cc(C)c(=O)[nH]c3=O)O[C@@H]2COP(=O)(S)O[C@H]2C[C@H](n3cnc4c(N)ncnc43)O[C@@H]2COP(=O)(S)O[C@H]2C[C@H](n3cc(C)c(=O)[nH]c3=O)O[C@@H]2COP(=O)(S)O[C@H]2C[C@H](n3ccc(N)nc3=O)O[C@@H]2CO)O[C@H]1n1cnc2c(=O)[nH]c(N)nc21 (stereo partly drawn) | inactive | inactive | inactive | Active | inactive | Active | inactive | Active | inactive | Active | 50 |
| COC1[C@H](n2cc(C)c(N)nc2=O)O[C@H](COP(=O)(S)O[C@H]2C[C@H](n3cnc4c(N)ncnc43)O[C@@H]2COP(=O)(S)O[C@H]2C[C@H](n3cnc4c(=O)[nH]c(N)nc43)O[C@@H]2COP(=O)(S)O[C@H]2C[C@H](n3cc(C)c(=O)[nH]c3=O)O[C@@H]2COP(=O)(S)O[C@H]2C[C@H](n3ccc(N)nc3=O)O[C@@H]2COP(=O)(S)O[C@H]2C[C@H](n3cc(C)c(=O)[nH]c3=O)O[C@@H]2COP(=O)(S)O[C@H]2C[C@H](n3cnc4c(N)ncnc43)O[C@@H]2COP(=O)(S)O[C@H]2C[C@H](n3cc(C)c(=O)[nH]c3=O)O[C@@H]2COP(=O)(S)O[C@H]2C[C@H](n3ccc(N)nc3=O)O[C@@H]2CO)[C@H]1OP(=O)(S)OC[C@H]1O[C@@H](n2cnc3c(=O)[nH]c(N)nc32)C[C@@H]1OP(=O)(S)OC[C@H]1O[C@@H](n2cc(C)c(=O)[nH]c2=O)C[C@@H]1OP(=O)(S)OC[C@H]1O[C@@H](n2cc(C)c(=O)[nH]c2=O)C[C@@H]1OP(=O)(S)OC[C@H]1O[C@@H](n2ccc(N)nc2=O)C[C@@H]1OP(=O)(S)OC[C@H]1O[C@@H](n2cc(C)c(=O)[nH]c2=O)C[C@@H]1OP(=O)(S)OC[C@H]1O[C@@H](n2ccc(N)nc2=O)C[C@@H]1OP(=O)(S)OC[C@H]1O[C@@H](n2cc(C)c(=O)[nH]c2=O)C[C@@H]1OP(=O)(S)OC[C@H]1O[C@@H](n2cnc3c(=O)[nH]c(N)nc32)C[C@@H]1OP(=O)(S)OC[C@H]1O[C@@H](n2cc(C)c(=O)[nH]c2=O)C[C@@H]1O (stereo partly drawn) | inactive | inactive | inactive | Active | inactive | Active | inactive | Active | inactive | Active | 50 |
